We go through four compounds from ChEMBL document CHEMBL3045743, “Synthesis and herbicidal activity of isoindoline-1,3-dione substituted benzoxazinone derivatives containing a carboxylic ester group” (J Agric Food Chem, 2009).

The test system of one data set is Triticum aestivum. As to the kind of experiment: Phytotoxicity against Triticum aestivum (wheat) assessed as growth inhibition at 150 g.a.i/ha pre-emergent application measured after 15 days by greenhouse crop selectivity assay. The data set is classed as organism-based. The conditions noted are these: in vivo, other, 360 h. The method, boiled down: (§1)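 Pre-emergence greenhouse crop selectivity test on pot-grown plants in clay soil (pH 6.5, 1.7% organic matter, 37.5% clay, CEC 12.9 cmol/kg). Stock solutions were diluted with water and applied at 300, 150, 75 or 37.5 g a.i./ha, in triplicate. After 15 days, phytotoxicity was scored visually against untreated controls as % crop growth inhibition, averaged over the triplicates.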

A further data set has as its system Gossypium. As to the kind of experiment: (§2) Phytotoxicity against Gossypium (cotton) assessed as growth inhibition at 300 g.a.i/ha pre-emergent application measured after 15 days by greenhouse crop selectivity assay. Format: organism-based. Conditions: in vivo, other, 360 h; call rule not given here. The method, boiled down: as §1
Another data set deals with Zea mays. The data set can be described thus: (§3) Phytotoxicity against Zea mays (maize) assessed as growth inhibition at 300 g.a.i/ha pre-emergent application measured after 15 days by greenhouse crop selectivity assay. Format: organism-based. Conditions: in vivo, other, 360 h. The procedure, abridged:
as §1

Data set [1] deals with Oryza sativa. As to the kind of experiment: Phytotoxicity against Oryza sativa (rice) assessed as growth inhibition at 75 g.a.i/ha pre-emergent application measured after 15 days by greenhouse crop selectivity assay. The data set is classed as organism-based, L. The conditions noted are these: in vivo, other, 360 h. The method, boiled down: as §1
Data set [2] has as its system Oryza sativa. The data set can be described thus: Phytotoxicity against Oryza sativa (rice) assessed as growth inhibition at 37.5 g.a.i/ha pre-emergent application measured after 15 days by greenhouse crop selectivity assay. Format: organism-based, L. Conditions: in vivo, other, 360 h. The procedure, abridged: as §1
The nature of data set [3]: as §2. The data set is classed as organism-based. The conditions noted are these: in vivo, 300 g.a.i/ha, read-out: GI. The procedure, abridged:
as §1

Data set [4] can be described thus: as §3. The data set is classed as organism-based. Conditions: in vivo, 300 g.a.i/ha, read-out: GI. The procedure, abridged: as §1
A short description of data set [5]: Phytotoxicity against Glycine max (soybean) assessed as growth inhibition at 75 g.a.i/ha pre-emergent application measured after 15 days by greenhouse crop selectivity assay. Conditions: in vivo, 75 g.a.i/ha, read-out: GI. Format: organism-based. The method, boiled down:
as §1

Data set [6] can be described thus: Phytotoxicity against Triticum aestivum (wheat) assessed as growth inhibition at 37.5 g.a.i/ha pre-emergent application measured after 15 days by greenhouse crop selectivity assay. The data set is classed as organism-based. The conditions noted are these: in vivo, 37.5 g.a.i/ha, read-out: GI. The method, boiled down: as §1
Data set [7] can be described thus: Phytotoxicity against Glycine max (soybean) assessed as growth inhibition at 300 g.a.i/ha pre-emergent application measured after 15 days by greenhouse crop selectivity assay. Format: organism-based. Conditions: in vivo, 300 g.a.i/ha, read-out: GI. The procedure, abridged: as §1
Data set [8] is described as follows: Phytotoxicity against Glycine max (soybean) assessed as growth inhibition at 150 g.a.i/ha pre-emergent application measured after 15 days by greenhouse crop selectivity assay. Format: organism-based. The conditions noted are these: in vivo, 150 g.a.i/ha, read-out: GI. The method, boiled down:
as §1

For `CCOC(=O)C(CC)N1C(=O)C(C)Oc2cc(F)c(N3C(=O)C4=C(CCCC4)C3=O)cc21` (stereo not given), the “growth inhibition (GI)” value in the data set on Triticum aestivum, with Gossypium, in the data set on Zea mays, in the data set on Oryza sativa [1] and with Oryza sativa [2] was “Not Active” each time.
With `CCOC(=O)C(C)N1C(=O)C(C)Oc2cc(F)c(N3C(=O)C4=C(CCCC4)C3=O)cc21` (stereo not given), the “growth inhibition (GI)” value in the data set on Gossypium and with Zea mays was “Not Active” each time.
As to `COC(=O)C(C)N1C(=O)C(C)Oc2cc(F)c(N3C(=O)C4=C(CCCC4)C3=O)cc21` (stereo not given), the inhibition at 360 h in data set [3] and in data set [4] was above 10% each time.
Take `C#CCN1C(=O)COc2cc(F)c(N3C(=O)C4=C(CCCC4)C3=O)cc21` [FLUMIOXAZIN]: the inhibition at 360 h in data set [5], in [6], in [7], in data set [3], in data set [8] and in [4] was above 10% in each case.
